High-throughput results (PubChem)
CRFR2-BP antag: CRF-BP/CRF-R2 complex antagonism; HEK293 CRF-R2/CRF-BP, CRF-induced calcium fluorescence; inhibition, % at 11.8 µM; 0.59% of 350,000 active;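 active means inhibition of the ligand-induced calcium signal above about 50% at the single tested concentration, limit read from the data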
TRPML3 ag: agonists of human TRPML3 channel | HEK293 TRPML3-YFP, Fluo-8 calcium fluorescence; 100% = the carbachol control signal | Q8TDD5 | activation, % at 3 µM | 0.29% of 220,000 active | AID 1448;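 active means activation above its plate's cutoff, the mean activation of the plate's test wells plus 3 SD, cut at about 12% in these data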
Target sequence (Q8TDD5 whole entry, looked up): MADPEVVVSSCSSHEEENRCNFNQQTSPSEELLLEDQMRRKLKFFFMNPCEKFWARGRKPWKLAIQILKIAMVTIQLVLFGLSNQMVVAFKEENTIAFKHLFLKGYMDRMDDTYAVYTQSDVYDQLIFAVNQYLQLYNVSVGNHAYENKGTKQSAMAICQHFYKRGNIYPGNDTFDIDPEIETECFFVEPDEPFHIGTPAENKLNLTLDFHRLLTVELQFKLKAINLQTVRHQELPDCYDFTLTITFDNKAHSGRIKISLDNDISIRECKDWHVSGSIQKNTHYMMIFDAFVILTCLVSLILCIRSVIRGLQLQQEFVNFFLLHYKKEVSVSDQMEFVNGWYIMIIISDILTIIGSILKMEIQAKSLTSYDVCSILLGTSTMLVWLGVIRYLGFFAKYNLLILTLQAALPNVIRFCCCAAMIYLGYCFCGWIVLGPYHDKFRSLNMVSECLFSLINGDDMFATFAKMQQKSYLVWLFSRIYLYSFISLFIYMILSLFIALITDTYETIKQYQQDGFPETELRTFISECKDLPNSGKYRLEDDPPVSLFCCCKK
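Test system: TRPML3-YFP stable HEK293 cells. Doses: single point at 3 µM. Incubation: dye loading 1 h 37 °C then 30 min ambient, 125 s read. Signal: Fluo-8 calcium dye fluorescence, ex 470-495, em 515-575 nm. Measure: percent activation from peak-to-basal fluorescence ratio, scaled between DMSO and carbachol.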
VIM-2 inhibitor: blocks Pseudomonas aeruginosa VIM-2 metallo-beta-lactamase | purified VIM-2, nitrocefin hydrolysis, epi-absorbance fluorescence | 0.89% of 290,000 active | inhibition, % at 5.6 µM;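 active means inhibition above the mean of all tested compounds plus 3 SD, cutoff set per screening run, cut at about 7.5% in these data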;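 further: red hydrolysis product quenches plate fluorescence so inhibitors raise well fluorescence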
TRPN1 ag: activates the zebrafish TRPN1 channel; HEK293 zebrafish TRPN1-YFP, Fluo-8 calcium fluorescence; 100% = response to 87 µM carbachol; activation, % at 3 µM; 0.18% of 220,000 active; AID 1424;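 active means activation above its plate's cutoff, the mean activation of test wells on that plate plus 3 SD, cut at about 19% in these data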
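Assay system: Zebrafish TRPN1-YFP in HEK293 cells | Incubation: Dye loading 1 h at 37 °C, then 30 min room temperature | Measured by: Kinetic Fluo-8 fluorescence, ex 470-495, em 515-575 nm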
CRFBP-R2 agonist: agonists of human CRF-binding protein/CRF-R2 receptor complex | AID 588473 | 0.46% of 350,000 active | HEK293 CRF-R2/CRF-BP, calcium dye fluorescence (FLIPR); percent of saturating CRF peptide response | activation, % at 13.2 µM;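 active means activation of at least 50%, plus an integration ratio under a set limit after plate pattern correction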
IMP-1 inh: blocks Pseudomonas aeruginosa IMP-1 metallo-beta-lactamase; purified IMP-1, nitrocefin hydrolysis, epi-absorbance fluorescence; inhibition, % at 5.6 µM; 0.45% of 290,000 active;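 active means inhibition above the mean plus 3 SD of all compounds in the same screening run, cut at about 4.5% in these data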
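System: purified recombinant IMP-1 beta-lactamase. Medium: Zinc- and detergent-supplemented HEPES buffer, pH 7.1. Compound: one 5.6 µM dose […]. Schedule: 15 min preincubation plus 25 min reaction at 25 °C. Technique: Epi-absorbance fluorescence, 480 nm excitation, 530 nm emission.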
A number is an active result; 0 = inactive; - = not tested or not shown. Sampled rows, rich in hits. Any-hit rate of the full collection: about 2.1%.

SMILES | CRFR2-BP antag | TRPML3 ag | VIM-2 inhibitor | TRPN1 ag | CRFBP-R2 agonist | IMP-1 inh
O=C(NC(=S)Nc1ccccc1)c1ccc(-c2ccccc2)cc1 | 0 | 0 | 0 | 0 | 0 | 0
CCOC(=O)c1cc2c(=O)n3cccc(C)c3nc2n(CC(C)C)c1=NC(=O)c1ccco1 | 0 | 0 | 0 | 0 | 0 | 0
COc1ccc(-n2nc([N+](=O)[O-])c(=NC3CCN(Cc4ccccc4)CC3)n2O)cc1 | 0 | 0 | 0 | 0 | 0 | 9.4
Cc1cnc(NC(=O)Cc2ccc(C)c(C)c2)s1 | 0 | - | 0 | - | 0 | 8.7
Cc1c(OCC(=O)NCC2CCC(C(=O)NCCCO)CC2)ccc2c(-c3ccccc3)cc(=O)oc12 (centres undefined) | 0 | - | 0 | - | 0 | 0
COCCNc1nc2c(S(=O)(=O)c3cc(C)ccc3C)nnn2c2ccccc12 | 50 | 0 | 0 | 0 | 0 | 0
O=C(Nc1cc([N+](=O)[O-])ccc1O)c1cccc(C(=O)Nc2cc([N+](=O)[O-])ccc2O)c1 | 0 | - | 0 | - | 0 | 26
Cc1cc2c(sc3ccccc32)c(C)n1 | 0 | 0 | 0 | 0 | 0 | 0
CCC(=O)Nc1ccc(C(=O)NNC(=O)c2cccc(C)c2)cc1 | 0 | - | 0 | - | 0 | 0
Cc1ccc(S(=O)(=O)/N=C(/Nc2ccc([N+](=O)[O-])cc2[N+](=O)[O-])c2ccccc2)cc1 | 67 | - | - | - | 0 | -
CC(C)(C)S(=O)N1Cc2cn(Cc3ccccc3)c(=O)cc2[C@@H]1CCO (some centres undefined) | 0 | - | - | - | 0 | -
CCCCN(C)CCN1C(=O)C2C(C(=O)Nc3ccc(C)cc3)C3C=CC2(O3)C1C(=O)NC1CCCCC1 (centres undefined) | 0 | - | 0 | - | 0 | 0
O=C(N/N=C/c1ccccc1O)NC12CC3CC(CC(C3)C1)C2 | 0 | - | 0 | - | 0 | 0
O=C(NCc1ccccn1)c1ccc(NS(=O)(=O)c2cccc(Cl)c2)cc1 | 0 | - | 0 | - | 0 | 0
COc1ccc(-c2cc(C)no2)cc1S(=O)(=O)N1CCN(C(=O)c2ccco2)CC1 | 75 | - | 0 | - | 0 | 0
CC1c2cccn2CCN1S(=O)(=O)c1ccccc1 (centres undefined) | 0 | - | - | - | 0 | -
COc1ccc(S(=O)(=O)N(C)C[C@H]2Oc3ccc(NS(=O)(=O)c4ccc(F)cc4)cc3C(=O)N([C@H](C)CO)C[C@@H]2C)cc1 | 0 | - | - | - | 0 | -
Cc1cc(C)nc(/N=C(\N)Nc2ccc(OCc3ccccc3)cc2)n1 | 0 | 102 | 0 | 111 | 124 | 0
COc1ccc(Cl)cc1C(=O)NNC(=O)COC(=O)c1cccs1 | 104.1 | - | - | - | 0 | -
CC(C)(C)c1ccc(-n2ncc3c2CCCC3NC(=O)c2ccco2)cc1 (centres undefined) | 0 | - | - | - | 0 | -
CCOC(CNC(=O)c1cccn2c(=O)c3c(C)c(C)sc3nc12)OCC | 0 | - | 10 | - | 0 | 0
COc1ccc(N2C(=O)C3CC(C)=C(C)CC3C2=O)c(OC)c1 (centres undefined) | 0 | 0 | 0 | 0 | 0 | 0
CCC(=O)c1ccc(OCC(=O)Nc2cccc(S(=O)(=O)N(C)c3ccccc3)c2)cc1 | 0 | - | - | - | 0 | -
Cc1ccc(S(=O)(=O)N(C)CC(=O)NCCCc2ccccc2)cc1 | 0 | - | 0 | - | 61.4 | 0
COc1ccc(C)cc1S(=O)(=O)N(C)CC(=O)NCc1ccccn1 | 0 | - | 0 | - | 0 | 0
SMILES | CRFR2-BP antag | TRPML3 ag | VIM-2 inhibitor | TRPN1 ag | CRFBP-R2 agonist | IMP-1 inh
CC(=O)c1c(C)c2c(n1CCN(C)C)CCCC2 | 0 | 0 | 0 | 0 | 62 | 0
O=C(NCCc1ccc(Cl)cc1)C1COc2ccccc2O1 (centres undefined) | 0 | - | 0 | - | 0 | 0
Cc1cc(C)nc(/N=C(\N)Nc2cccc(OCc3ccccc3)c2)n1 | 0 | 61 | 0 | 72 | 108 | 0
CCN(CCO)c1nc(SC)nc2c1sc1nc(-c3ccco3)c3c(c12)CCC3 | 0 | 0 | 0 | 0 | 0 | 12
Cc1cccn2c(=O)c3cc(C(=O)NCCN4CCOCC4)c(=N)n(CCN4CCOCC4)c3nc12 | 0 | - | 11 | - | 0 | 0
COC(=O)c1c(C(=O)OC)c(-c2ccc(F)cc2)n2c1CSC2 | 0 | - | 0 | - | 0 | 0
CCn1c(=O)c2cc(C(=O)NCCOC)sc2c2ccccc21 | 0 | - | 8.3 | - | 0 | 0
O=C(CCN1C(=O)/C(=C\c2cccc(Br)c2)SC1=S)N1CCOCC1 | 64 | - | 0 | - | 0 | 0
COc1ccc(C(Sc2ccccc2)c2ccccc2)cc1OC (centres undefined) | 0 | - | - | - | 0 | -
Fc1ccccc1CSc1nnnn1-c1ccc2c(c1)OCO2 | 57 | 0 | 0 | 0 | 0 | 0
C=CCn1c(Oc2ccccc2)nc2c1c(=O)n(C)c(=O)n2C | 0 | 0 | 0 | 0 | 106 | 0
Cc1nc(N)sc1-c1csc(N(C)c2ccc(O)cc2)n1 | 51 | 0 | 0 | 0 | 0 | 0
O=C(CN(Cc1cccs1)C(=O)CN1C(=O)COc2ccccc21)NCc1ccco1 | 0 | 0 | 0 | 0 | 0 | 5.4
Cn1cc(/C=C2\SC(=O)NC2=S)c2ccccc21 | 0 | 0 | 0 | 0 | 0 | 5.3
CCN1CCCC1CNC(=O)c1ccc2c(c1)NC(=O)/C(=C\c1ccccc1Cl)S2 (centres undefined) | 0 | - | - | - | 0 | -
Cc1ccccc1Cn1c(=O)sc2ccccc2c1=O | 56 | 0 | 0 | 0 | 0 | 0
CCS(=O)(=O)C1=NN2C(=N)/C(=C\c3ccc(OCCOc4cccc(OC)c4)c(OC)c3)C(=O)N=C2S1 | 53 | - | 0 | - | 0 | 0
Cn1c2ccc(F)cc2c2nnc(SCC(=O)Nc3cccc(O)c3)nc21 | 0 | - | 8.8 | - | 0 | 0
O=C(Nc1nnc(S(=O)(=O)Nc2ccccc2)s1)c1ccccc1Cl | 76 | - | 0 | - | 0 | 0
CCc1ccc2[nH]c(C(=O)Nc3ccc4c(c3)OCO4)cc2c1 | 69 | 0 | 0 | 0 | 0 | 0
Cc1ccc(S(=O)(=O)N2CCC(=O)N(C(COCc3ccccc3)C(C)C)CC2)cc1 (centres undefined) | 0 | 0 | 0 | 0 | 0 | 0
CC(=O)C1(O)CCC2C3CC(C)C4=CC(=O)C=CC4(C)C3(F)C(O)CC21C (centres undefined) | 78.9 | - | - | - | 0 | -
CCCCc1c(O)nc(SCC(=O)N2CCOCC2)n(-c2ccccc2C)c1=O | 0 | 0 | 0 | 0 | 0 | 0
COc1ccc(NC(=O)CNC(=O)C23CC4CC(CC(C4)C2)C3)c(OC)c1 | 0 | - | - | - | 0 | -
Nc1ccc(S(=O)(=O)Nc2ccc(Cl)nn2)cc1 | 54.2 | 0 | 0 | 0 | 0 | 0
COc1ccc(C(=O)N2CCNC(=O)C2)cc1S(=O)(=O)Nc1ccc(Br)cc1 | 0 | - | - | - | 0 | -
Cc1ccc(-n2cc(C(=O)c3cc(Cl)ccc3O)cc(C#N)c2=O)cc1 | 0 | 0 | 0 | 0 | 0 | 0
